For 39 compounds, IC50 and EC50 results are on record in ChEMBL document CHEMBL1145027, “Design and synthesis of statine-based cell-permeable peptidomimetic inhibitors of human beta-secretase” (J Med Chem, 2003).

Usually IC50 stands for the concentration that inhibits the measured activity by half. Lower therefore signals inhibition by little substance. In general, EC50 refers to the concentration that produces a half-maximal response. The low end stands for higher potency in that assay, the high end for lower potency in that assay.

Where a SMILES comes first, the peptide text is derived from it. [ ]: non-standard residue; d: D form. Sta = CC(C)C[C@H](N)[C@@H](O)CC(=O)O A value given as a limit tells only on which side of the number the result lay.

The target in one assay is Beta-secretase 1 (Homo sapiens, UniProt P56817). The assay can be described thus: Inhibition of human beta-secretase (BACE) in MBP-C125 assay. Summed up:
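BACE activity measured with maltose-binding protein fused C-125 (MBP-C125) substrate; IC50 taken as the concentration giving 50% inhibition of enzyme activity, averaged from two or more runs.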

A further assay has as its system HEK293. The assay can be described thus: Inhibition of A beta-secretion in transfected human embryonic kidney (HEK293) cells. Type of assay: functional, cell-based. Summed up:
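Transfected HEK-293 cells incubated with inhibitor; Aβ secretion measured and EC50 taken as the concentration giving 50% inhibition of Aβ production.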

Beta-secretase 1, sequence (P56817 whole entry, the tested form may be a part): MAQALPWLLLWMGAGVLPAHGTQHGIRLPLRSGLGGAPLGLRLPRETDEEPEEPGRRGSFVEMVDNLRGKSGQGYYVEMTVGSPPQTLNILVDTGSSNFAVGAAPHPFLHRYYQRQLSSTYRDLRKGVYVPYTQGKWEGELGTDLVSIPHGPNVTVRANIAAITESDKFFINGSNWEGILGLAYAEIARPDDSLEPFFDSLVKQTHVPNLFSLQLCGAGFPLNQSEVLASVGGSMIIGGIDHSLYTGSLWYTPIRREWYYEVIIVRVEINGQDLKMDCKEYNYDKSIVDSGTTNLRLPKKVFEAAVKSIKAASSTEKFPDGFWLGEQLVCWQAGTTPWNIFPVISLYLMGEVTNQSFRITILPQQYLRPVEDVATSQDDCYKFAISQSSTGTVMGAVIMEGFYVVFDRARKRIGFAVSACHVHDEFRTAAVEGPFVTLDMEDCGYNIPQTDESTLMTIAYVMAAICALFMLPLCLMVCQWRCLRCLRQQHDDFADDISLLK

Compound `CC(C)C[C@H](NC(=O)C(O)c1cccc2ccccc12)[C@@H](O)CC(=O)N[C@H](C(=O)NC1C[C@@H](C(=O)O)C[C@@H](C(=O)O)C1)C(C)C` (stereo partly specified) yielded an IC50 on Beta-secretase 1 of 3 µM. In other words, the single-digit micromolar range.
At Beta-secretase 1, `CC(C)CC(NC(=O)c1ccc2ccccc2c1)[C@@H](O)CC(=O)N[C@@H](C(=O)N[C@H](C)C(=O)N[C@H](CCC(=O)O)C(=O)N[C@H](Cc1ccccc1)C(=O)O)C(C)C` (stereo partly specified) yielded an IC50 of 48 µM. Compared with the last compound, the IC50 is about 16-fold higher.
Same read-out and setting: the result for `CC(C)CC(NC(=O)C(O)c1cccc2ccccc12)[C@@H](O)CC(=O)N[C@@H](C(=O)N[C@H](C)C(=O)N[C@H](CCC(=O)O)C(=O)N[C@H](Cc1ccccc1)C(=O)O)C(C)C` (stereo partly specified) reads 4 µM; that for `CSCC[C@H](NC(=O)[C@@H](NC(=O)OC(C)(C)C)C(C)C)C(=O)NC(CC(C)C)[C@@H](O)CC(=O)N[C@@H](C(=O)NCc1ccc(C(=O)O)cc1)C(C)C` (stereo partly specified), 4 µM.
The same measure, in the same setting: under `CC(C)CC(NC(=O)Cc1ccccc1)[C@@H](O)CC(=O)N[C@@H](C(=O)N[C@H](C)C(=O)N[C@H](CCC(=O)O)C(=O)N[C@H](Cc1ccccc1)C(=O)O)C(C)C` (stereo partly specified) stands 130 µM.
On the same count and under the same terms, under `CSCC[C@H](NC(=O)[C@@H](NC(=O)OC(C)(C)C)C(C)C)C(=O)NC(CC(C)C)[C@@H](O)CC(=O)N[C@@H](C(=O)NC1CCCCC1)C(C)C` (stereo partly specified) stands greater than 200 µM; under `CC(C)CC(NC(=O)C(O)c1cccc(Oc2ccccc2)c1)[C@@H](O)CC(=O)N[C@@H](C(=O)N[C@H](C)C(=O)N[C@H](CCC(=O)O)C(=O)N[C@H](Cc1ccccc1)C(=O)O)C(C)C` (stereo partly specified), 6 µM; under `CSCC[C@H](NC(=O)[C@@H](NC(=O)OC(C)(C)C)C(C)C)C(=O)NC(CC(C)C)[C@@H](O)CC(=O)N[C@@H](C(=O)NCc1ccncc1)C(C)C` (stereo partly specified), greater than 100 µM.
`CSCC[C@H](NC(=O)[C@@H](NC(=O)OC(C)(C)C)C(C)C)C(=O)NC(CC(C)C)[C@@H](O)CC(=O)N[C@@H](C(=O)NCc1cccc(C(=O)O)c1)C(C)C` (stereo partly specified): it took 4 µM to reach half-maximal inhibition against Beta-secretase 1 (IC50).
On the same count and under the same terms, the result for `CC(C)CC(NC(=O)Cc1ccc(-c2ccccc2)cc1)[C@@H](O)CC(=O)N[C@@H](C(=O)N[C@H](C)C(=O)N[C@H](CCC(=O)O)C(=O)N[C@H](Cc1ccccc1)C(=O)O)C(C)C` (stereo partly specified) reads 56 µM.
The same measure, in the same setting: the result for `CO[C@H](C(=O)NC(CC(C)C)[C@@H](O)CC(=O)N[C@@H](C(=O)N[C@H](C)C(=O)N[C@H](CCC(=O)O)C(=O)N[C@H](Cc1ccccc1)C(=O)O)C(C)C)c1ccccc1` (stereo partly specified) reads 28 µM; that for `COc1cc(CC(=O)NC(CC(C)C)[C@@H](O)CC(=O)N[C@@H](C(=O)N[C@H](C)C(=O)N[C@H](CCC(=O)O)C(=O)N[C@H](Cc2ccccc2)C(=O)O)C(C)C)cc(OC)c1OC` (stereo partly specified), 94 µM.
At Beta-secretase 1, `COC(=O)[C@@H]1CC(NC(=O)[C@H](NC(=O)C[C@H](O)C(CC(C)C)NC(=O)[C@H](CCSC)NC(=O)[C@@H](NC(=O)OC(C)(C)C)C(C)C)C(C)C)C[C@H](C(=O)OC)C1` (stereo partly specified) had an IC50 of 10 µM.
Consider `CC(C)CC(NC(=O)Cc1ccc(F)cc1F)[C@@H](O)CC(=O)N[C@@H](C(=O)N[C@H](C)C(=O)N[C@H](CCC(=O)O)C(=O)N[C@H](Cc1ccccc1)C(=O)O)C(C)C` (stereo partly specified), for which, on Beta-secretase 1, the IC50 was 140 µM. This IC50 lies about 14-fold higher than the previous one.
As for `COC(=O)CCCCC(=O)NC(CC(C)C)[C@@H](O)CC(=O)N[C@@H](C(=O)N[C@H](C)C(=O)N[C@H](CCC(=O)O)C(=O)N[C@H](Cc1ccccc1)C(=O)O)C(C)C` (stereo partly specified), the IC50 against Beta-secretase 1 stood at 50 µM. Against the preceding compound, the IC50 is about 2.8-fold lower.
Compound `CSCC[C@H](NC(=O)[C@@H](NC(=O)OC(C)(C)C)C(C)C)C(=O)NC(CC(C)C)[C@@H](O)CC(=O)N[C@@H](C(=O)NCc1ccccc1)C(C)C` (stereo partly specified) yielded an IC50 against Beta-secretase 1 greater than 200 µM.
`CC(C)C[C@H](NC(=O)C(O)c1ccccc1Br)[C@@H](O)CC(=O)N[C@H](C(=O)NCc1ccc(C(=O)O)cc1)C(C)C` (stereo partly specified) came in with an IC50 on Beta-secretase 1 of 40 µM.
Still for that read-out and setting: under `CC(C)Cc1ccc(C(=O)NC(CC(C)C)[C@@H](O)CC(=O)N[C@@H](C(=O)N[C@H](C)C(=O)N[C@H](CCC(=O)O)C(=O)N[C@H](Cc2ccccc2)C(=O)O)C(C)C)cc1` (stereo partly specified) stands 28 µM.
Still for that read-out and setting: the result for `CSCC[C@H](NC(=O)[C@@H](NC(=O)OC(C)(C)C)C(C)C)C(=O)NC(CC(C)C)[C@@H](O)CC(=O)N[C@@H](C(=O)NCc1ccc2c(c1)OCO2)C(C)C` (stereo partly specified) reads greater than 100 µM; that for `CSCC[C@H](NC(=O)[C@@H](NC(=O)OC(C)(C)C)C(C)C)C(=O)NC(CC(C)C)[C@@H](O)CC(=O)N[C@@H](C(=O)NO)C(C)C` (stereo partly specified), 94 µM; that for `CSCC[C@H](NC(=O)[C@@H](NC(=O)OC(C)(C)C)C(C)C)C(=O)NC(CC(C)C)[C@@H](O)CC(=O)N[C@@H](C(=O)NC1C[C@@H](C(=O)O)C[C@@H](C(=O)O)C1)C(C)C` (stereo partly specified), 0.3 µM.
Still for that read-out and setting: under `CC(C)CC(NC(=O)CCCOc1ccccc1)[C@@H](O)CC(=O)N[C@@H](C(=O)N[C@H](C)C(=O)N[C@H](CCC(=O)O)C(=O)N[C@H](Cc1ccccc1)C(=O)O)C(C)C` (stereo partly specified) stands 25 µM; under `CSCC[C@H](NC(=O)[C@@H](NC(=O)OC(C)(C)C)C(C)C)C(=O)NC(CC(C)C)[C@@H](O)CC(=O)N[C@@H](C(=O)NCc1cccc(OCC(=O)O)c1)C(C)C` (stereo partly specified), 5 µM; under `CC(C)CC(NC(=O)C(O)c1ccccc1Br)[C@@H](O)CC(=O)N[C@@H](C(=O)N[C@H](C)C(=O)N[C@H](CCC(=O)O)C(=O)N[C@H](Cc1ccccc1)C(=O)O)C(C)C` (stereo partly specified), 3 µM.
In turn, `CC(C)CC(NC(=O)C(O)c1ccccc1Oc1ccccc1)[C@@H](O)CC(=O)N[C@@H](C(=O)N[C@H](C)C(=O)N[C@H](CCC(=O)O)C(=O)N[C@H](Cc1ccccc1)C(=O)O)C(C)C` (stereo partly specified) gave an IC50 against Beta-secretase 1 of 14 µM.
On Beta-secretase 1, `COC(=O)CCCNC(=O)[C@H](NC(=O)C[C@H](O)C(CC(C)C)NC(=O)[C@H](CCSC)NC(=O)[C@@H](NC(=O)OC(C)(C)C)C(C)C)C(C)C` (stereo partly specified) came in with an IC50 of 47 µM.
Still for that read-out and setting: the result for `CCCCNC(=O)[C@H](NC(=O)C[C@H](O)C(CC(C)C)NC(=O)[C@H](CCSC)NC(=O)[C@@H](NC(=O)OC(C)(C)C)C(C)C)C(C)C` (stereo partly specified) reads greater than 200 µM; that for `CCCCOc1ccc(C(=O)NC(CC(C)C)[C@@H](O)CC(=O)N[C@@H](C(=O)N[C@H](C)C(=O)N[C@H](CCC(=O)O)C(=O)N[C@H](Cc2ccccc2)C(=O)O)C(C)C)cc1` (stereo partly specified), 27 µM; that for `CC(C)CC(NC(=O)[C@@H](O)c1ccccc1)[C@@H](O)CC(=O)N[C@@H](C(=O)N[C@H](C)C(=O)N[C@H](CCC(=O)O)C(=O)N[C@H](Cc1ccccc1)C(=O)O)C(C)C` (stereo partly specified), 17 µM.
Compound `CO[C@](C)(C(=O)NC(CC(C)C)[C@@H](O)CC(=O)N[C@@H](C(=O)N[C@H](C)C(=O)N[C@H](CCC(=O)O)C(=O)N[C@H](Cc1ccccc1)C(=O)O)C(C)C)c1ccccc1` (stereo partly specified) yielded an IC50 at Beta-secretase 1 of 41 µM.
On the same count and under the same terms, under `CC(C)C[C@H](NC(=O)C(O)c1cccc2ccccc12)[C@@H](O)CC(=O)N[C@H](C(=O)NCc1ccc(C(=O)O)cc1)C(C)C` (stereo partly specified) stands 50 µM; under `CSCC[C@H](NC(=O)[C@@H](NC(=O)OC(C)(C)C)C(C)C)C(=O)NC(CC(C)C)[C@@H](O)CC(=O)N[C@@H](C(=O)NCCCC(=O)O)C(C)C` (stereo partly specified), 47 µM.
Same read-out and setting: the result for `COC(=O)[C@@H]1CC(NC(=O)[C@@H](NC(=O)C[C@H](O)[C@H](CC(C)C)NC(=O)C(O)c2cccc3ccccc23)C(C)C)C[C@H](C(=O)OC)C1` (stereo partly specified) reads 140 µM; that for `CC(C)CC(NC(=O)Cc1cccc2ccccc12)[C@@H](O)CC(=O)N[C@@H](C(=O)N[C@H](C)C(=O)N[C@H](CCC(=O)O)C(=O)N[C@H](Cc1ccccc1)C(=O)O)C(C)C` (stereo partly specified), 42 µM.
Still for that read-out and setting: under `CSCC[C@H](NC(=O)[C@@H](NC(=O)OC(C)(C)C)C(C)C)C(=O)NC(CC(C)C)[C@@H](O)CC(=O)N[C@@H](C(=O)NCCC(=O)O)C(C)C` (stereo partly specified) stands 30 µM; under `CC(C)CC(NC(=O)C(O)c1ccccc1OCc1ccccc1)[C@@H](O)CC(=O)N[C@@H](C(=O)N[C@H](C)C(=O)N[C@H](CCC(=O)O)C(=O)N[C@H](Cc1ccccc1)C(=O)O)C(C)C` (stereo partly specified), 11 µM; under `CSCC[C@H](NC(=O)[C@@H](NC(C)=O)C(C)C)C(=O)N[C@@H](CC(C)C)[C@@H](O)CC(=O)N[C@H](C(=O)N[C@@H](C)C(=O)N[C@@H](CCC(=O)O)C(=O)N[C@@H](Cc1ccccc1)C(=O)O)C(C)C` (Ac-VM[Sta]VAEF-OH), 0.3 µM.
In turn, `COC(=O)[C@@H]1CC(NC(=O)[C@H](NC(=O)C[C@H](O)[C@@H](Cc2cc(F)cc(F)c2)NC(=O)C(O)c2ccccc2-c2ccccc2)C(C)C)C[C@H](C(=O)OC)C1` (single isomer, unassigned; isomer 1) displayed an EC50 in the assay with HEK293 of 4 µM. The compound also came in with an IC50 against Beta-secretase 1 of 0.12 µM.
For `COC(=O)[C@@H]1CC(NC(=O)[C@H](NC(=O)C[C@H](O)[C@@H](Cc2cc(F)cc(F)c2)NC(=O)C(O)c2ccccc2-c2ccccc2)C(C)C)C[C@H](C(=O)OC)C1` (single isomer, unassigned; isomer 2) the same measures were greater than 10 µM and 10 µM.
